G6PDH counter-1: L. mesenteroides G6PDH inhibition counter-screen | Purified L. mesenteroides G6PDH, diaphorase/resazurin coupled fluorescence, 45 min | inhibition, % at 5 µM | hit rate 0.12% among 200,000; in the data active means inhibition above about 50%
PMI act: activators of human phosphomannose isomerase; hit rate 0.005% among 190,000; activation factor at 20 µM; P34949; purified human PMI, coupled resazurin fluorescence, 20 min; stronger effect = higher value; 1 = vehicle control, 0 substrate-free wells; AID 1214;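 active means activation factor of 2 or more at 20 µM, relative to plate controls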
Target sequence (P34949 whole entry, looked up): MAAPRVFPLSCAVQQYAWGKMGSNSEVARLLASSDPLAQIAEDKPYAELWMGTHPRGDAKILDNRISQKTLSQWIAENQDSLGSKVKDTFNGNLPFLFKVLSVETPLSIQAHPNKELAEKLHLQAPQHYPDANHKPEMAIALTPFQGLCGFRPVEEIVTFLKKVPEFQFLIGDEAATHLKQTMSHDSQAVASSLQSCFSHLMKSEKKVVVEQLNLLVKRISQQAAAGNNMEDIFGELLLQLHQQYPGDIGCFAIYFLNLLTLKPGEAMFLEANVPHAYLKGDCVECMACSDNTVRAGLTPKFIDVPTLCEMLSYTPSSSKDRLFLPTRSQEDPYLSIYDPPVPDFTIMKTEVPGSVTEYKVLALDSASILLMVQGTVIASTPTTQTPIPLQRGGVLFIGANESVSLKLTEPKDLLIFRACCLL
Diaph inh CS: inhibits diaphorase or chemically oxidizes, flagging diaphorase assay artifacts | AID 1217 | inhibition, % at 20 µM | diaphorase resazurin-to-resorufin fluorescence, NADH, 16 min; bacterial (C. kluyveri) enzyme, not human | hit rate 0.69% among 190,000;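 active means primary screen inhibition at 20 µM above a set limit, cut at about 50% in these data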;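 further: plate controls were DMSO with full reaction for no effect and wells lacking NADH for full effect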
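Test system: Clostridium kluyveri diaphorase enzyme / Quantity: diaphorase at 0.14 U/mL in enzyme working solution / Incubation: 16-min room-temperature incubation before reading / Benchmarks: NADH-free wells as positive control, DMSO-only neutral wells / Signal: resorufin fluorescence 544/590 nm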
Diaph act CS: diaphorase activation or chemical reduction counter-screen; Diaphorase/resazurin coupled assay, resorufin fluorescence, 16 min; stronger effect = higher value; 1 = vehicle wells, 0 = NADH-free wells; activation factor at 20 µM; hit rate 0.005% among 190,000; AID 1229;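 active means diaphorase activity raised at least twofold by the compound at 20 µM; inactive means activation factor below 2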
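Measured by – red resorufin fluorescence at 544/590 nm excitation/emission · Test system – Clostridium kluyveri diaphorase, purified enzyme · Incubation – reaction time 16 min, room temperature · Buffer or medium – 50 mM HEPES pH 7.4 with 4.542 mM MgCl2, 0.005% Tween 20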
Tb hexokinase: blocks Trypanosoma brucei hexokinase 1 activity. recombinant TbHK1, G6PDH-coupled NADH A340. hit rate 0.11% among 220,000. inhibition, % at 10 µM. AID 1430;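 active means inhibition of 50% or more in the single-dose primary screen; inactive means inhibition below 50%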
PMI act satM6P: increases human PMI activity with near-saturating mannose 6-phosphate; coupled PMI enzyme assay, resazurin fluorescence, 20 min; stronger effect = higher value; 1 = untreated enzyme, 0 = substrate-free blank; activation factor at 20 µM; hit rate 0.34% among 190,000; AID 1216;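 active means activation factor of 2 or more at 20 µM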
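Material: human phosphomannose isomerase with PGI, G6PDH, diaphorase coupling enzymes; amount: PMI at 15 ng/mL final; also added: Mannose-6-phosphate 1.0 mM (near-saturating) plus 0.22 mM NADP+; incubation: enzyme reaction with compound 20 min at room temperature; signal: resorufin fluorescence (Ex 544/Em 590 nm) from resazurin via diaphorase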
G6PDH counter-2: counter-screen for TbHK1 inhibitors: Leuconostoc G6PDH inhibition. inhibition, % at 10 µM. purified G6PDH, NADH absorbance, 1 h. hit rate 7% among 210. shares compounds with Tb hexokinase;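 active means at least 50% inhibition in the glucose-6-phosphate dehydrogenase coupled counterscreen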
TbHK1 confirm: confirmation of Trypanosoma brucei hexokinase 1 inhibitors | shares compounds with Tb hexokinase | recombinant TbHK1, G6PDH-coupled NADH A340 absorbance | inhibition, % at 10 µM | hit rate 10% among 210 | AID 2560;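 active means inhibition of at least 50% in both of the two screening runs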;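 further: 0% and 100% set by the maximum and minimum signal control wells on each plate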
The depositor's hits bear a star; . = no result shown. Compounds with a hit are over-represented: about 1.1% of the library has one in this group of screens.

SMILES	G6PDH counter-1	PMI act	Diaph inh CS	Diaph act CS	Tb hexokinase	PMI act satM6P	G6PDH counter-2	TbHK1 confirm
COc1ccc(CCNC(=O)c2ccc3c(=O)n(Cc4ccco4)c(=S)[nH]c3c2)cc1OC	1	0.9	51*	0.5	-15	1.3	.	.
Nc1c(C(=O)O)ccc2c1C(=O)c1ccccc1C2=O	0	1	17	0.8	-3	0.8	.	.
CCOc1cccc2c1OC1(C)CC2NC(=O)N1c1cccc(F)c1 (configuration not stated)	4	1	6	0.9	57*	1.1	-5	-1
COc1cccc(C2=NOC(C(=O)Nc3cc(OC)c(OC)c(OC)c3)C2)c1 (configuration not stated)	2	1	16	0.8	65*	1	-8	-2
CC(=O)Nc1nc2ccccc2n1CCOc1ccccc1Cl	-9	0.8	19	0.8	52*	0.8	0	-4
Cn1c(C(=O)Nc2ccc3c(c2)OCCO3)cc2c(=O)n(C)c3ccccc3c21	-6	0.9	54*	0.5	-26	0.9	.	.
CCS(=O)(=O)N1CCC(C(=O)NCCN2CCN(Cc3ccccc3)CC2)CC1	16	1	13	0.9	50*	1	-6	7
CC1(C(=O)CSc2n[nH]c(-c3ccccc3Cl)n2)CCC(=O)O1 (configuration not stated)	-2	0.8	9	0.9	67*	1.1	-11	-2
Cc1occc1-c1nnc(SCC(=O)N2CCOCC2)n1CCc1ccccc1	-20	0.9	20	0.8	54*	0.9	-10	-2
O=C1CCC(C(=O)NCCCn2ccnc2)N1 (configuration not stated)	-9	0.9	14	0.9	58*	0.9	-1	2
CCc1cc(C(=O)N2CCc3c([nH]c4ccccc34)C2c2ccc(OC)cc2F)no1 (configuration not stated)	9	0.9	19	0.8	0	0.9	.	.
CC1=CC(=Nc2c(C)n(C)n(-c3ccccc3)c2=O)C=CC1=O	.	.	.	.	-24	.	.	.
NC(=O)C1CCN(C2CC(=O)N(c3cccc(F)c3)C2=O)CC1 (configuration not stated)	-2	1	3	1	61*	1	-1	2
CCC(C)COC(=O)C(C#N)c1nc2ccccc2nc1N1CCCCC1 (configuration not stated)	8	0.8	34	0.7	56*	0.8	-12	18
Cc1nn(C)c(C)c1C(=O)NN	-2	0.9	16	0.8	54*	1	-2	2
O=C(c1ccco1)N1CCN(C(=O)c2cc(-c3ccncc3)nc3ccc(Br)cc23)CC1	.	.	.	.	-8	.	.	.
O=C1OC(N2CCN(C(=O)C3CCCO3)CC2)c2ccccc21 (configuration not stated)	3	1	5	0.9	63*	1	-3	3
O=C(COc1ccccc1/C=C\c1nc(O)c([N+](=O)[O-])c(=O)[nH]1)Nc1ccccc1	10	1	72*	0.3	-3	1	.	.
O=C(O)C1Nc2c(O)cccc2C2C=CCC12 (configuration not stated)	24	0.6	78*	0.2	6	0.9	.	.
Cc1cccc(OCCSc2nc(N)cc(N)n2)c1	.	.	.	.	-1	.	.	.
CC(C)OP(=O)(c1ccc(N(C)C)cc1)C(O)c1cccnc1 (configuration not stated)	.	.	.	.	-2	.	.	.
COCCNC(=O)CN(Cc1ccc2c(c1)OCO2)C(=O)CCC(=O)Nc1nccs1	-13	1	12	0.9	53*	0.9	-13	-1
O=C1CCCC/C1=N\Nc1ccc(C2CCCCC2)cc1	.	.	.	.	-9	.	.	.
NC(=O)C1=C[C@H](c2ccc(C(F)(F)F)cc2)C[C@H](OCc2ccc(CO)cc2)O1	10	0.9	22	0.8	-4	0.6	.	.
COc1cccc2c(=O)c(C(=O)NCc3cccs3)c[nH]c12	8	1	1	1	53*	0.9	-13	-22
SMILES	G6PDH counter-1	PMI act	Diaph inh CS	Diaph act CS	Tb hexokinase	PMI act satM6P	G6PDH counter-2	TbHK1 confirm
CC(=O)c1c(N2CCN(C)CC2)nc(=S)n(-c2cc(C)ccc2C)c1C	4	1.4	14	0.9	-18	1.1	.	.
COC(=O)c1ccccc1NC(=O)CCS(=O)(=O)c1ccc(Br)cc1	1	1	28	0.7	62*	1	-6	67*
CC(=O)C1C(c2ccc(F)cc2)NC(=O)NC1(O)C(F)(F)F (configuration not stated)	3	1	8	0.9	51*	1	-6	3
Cn1nc(-c2ccc(Cl)cc2)nc2c(=O)n(C)c(=O)nc1-2	61*	0.8	-35	1.4	79*	0.9	66*	57*
CN(Cc1ccccc1)C(=O)CCn1c(=O)oc2ccccc21	1	1	7	0.9	0	1	.	.
COC(=O)C1(S(=O)(=O)c2ccc(C)cc2)CCOCC1	7	0.9	17	0.8	62*	0.9	-9	1
O=C(Nc1ccc2c(c1)OCO2)C1CCCN(S(=O)(=O)c2cccs2)C1 (configuration not stated)	14	1.1	7	0.9	55*	0.9	2	-5
Cc1cc(=O)n2[nH]c(C)c(-c3ccccc3)c2n1	1	0.9	19	0.8	-1	0.9	.	.
COc1ccccc1N1C(=N)S/C(=C\c2ccc(-c3ccccc3C(=O)O)o2)C1=O	2	1.4	34	0.7	-1	1.4	.	.
COc1ccc(OC)c(Cc2nnc(CCC(=O)N3CCCCC3c3nccs3)o2)c1 (configuration not stated)	0	0.9	13	0.9	2	1	.	.
O=C(O)c1ccc(N/N=C/c2cn(Cc3ccccc3F)c3ccccc23)cc1	.	.	.	.	-16	.	.	.
C=CCC1CCCCC12NC(=O)N(c1ccccc1)N2 (configuration not stated)	.	.	.	.	-9	.	.	.
O=C1CC(c2ccc(O)c(O)c2)Oc2c1ccc(O)c2O (configuration not stated)	.	.	.	.	48	.	.	.
Cc1cccc(C(=O)NC(=S)NNC(=O)c2ccc(Cl)cc2)c1	-6	1	48	0.5	62*	1.1	-44	-39
COc1ccc(S(=O)(=O)NNC(=O)C(=O)NNc2ccccn2)cc1	.	.	.	.	53*	.	-16	10
O=C(O)CCSc1nnc(COc2cccc3ccccc23)n1-c1cccc(Cl)c1	5	1.1	5	1	-6	1	.	.
N#CC(=C=[N-])c1nc2ccccc2nc1-[n+]1cccc(NC(=O)c2cccs2)c1	.	.	.	.	16	.	.	.
CCOC(=O)CSc1nnc(CNc2cccc(Cl)c2)n1-c1ccccc1	10	0.9	0	1	1	1	.	.
